The values below come from ChEMBL document CHEMBL1157505, “Design and in vitro characterization of highly sst2-selective somatostatin antagonists suitable for radiotargeting” (J Med Chem, 2008).

Each structure is given as a SMILES string. Active and inactive are the calls of the source. The calls are words filed in the database; no cut-off is given here.

Holding throughout (assay type): functional, cell-based
In experiment [1] the target is T1, Somatostatin receptor type 2 (Homo sapiens, UniProt P30874). The experiment in a line: Antagonist activity at T7 epitope tagged human cloned sst2 expressed in HEK293 cells assessed as intracellular calcium release upto 10 uM. A digest of the protocol: (§1)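 HEK-sst2 cells seeded on poly-D-lysine, cultured 1 day, loaded with Fluo-4NW dye (assay buffer HBSS/20 mM HEPES, 2.5 mM probenecid) 30 min 37 °C plus 30 min RT. Analogues alone up to 10 μM, or [Tyr3]-octreotide with 100-fold excess analogue; fluorescence (ex 485/em 520 nm) recorded 60 s at RT; percentage of ionomycin (25 μM) maximum over baseline; ≥3 experiments in triplicate.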
On the technique in general: Calcium assays in cells follow changes in intracellular calcium, usually with a dye or a luminescent sensor.

Experiment [2] concerns the target T1, Somatostatin receptor type 2. As to the kind of experiment: Antagonist activity at T7 epitope tagged human cloned sst2 receptor expressed in HEK293 cells assessed as inhibition of [Tyr3]octreotide-induced receptor internalization upto 10 uM. The method, boiled down:
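Surface T7-tagged sst2 on HEK-sst2 cells labelled with anti-T7 antibody 2 h RT in DMEM-LH, then cells exposed 30 min at 37 °C to analogue (alone up to 10 μM or with [Tyr3]-octreotide), fixed in 3% paraformaldehyde, probed with HRP anti-mouse IgG, ABTS read at OD405; surface receptor as % of untreated; mean ± SEM, three experiments in duplicate.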

Experiment [3] shares this target. As to the kind of experiment: Antagonist activity at T7 epitope tagged human cloned sst2 expressed in HEK293 cells assessed as [Tyr3]octreotide-induced intracellular calcium release upto 10 uM. A digest of the protocol:
as §1

T1 sequence (P30874 whole entry): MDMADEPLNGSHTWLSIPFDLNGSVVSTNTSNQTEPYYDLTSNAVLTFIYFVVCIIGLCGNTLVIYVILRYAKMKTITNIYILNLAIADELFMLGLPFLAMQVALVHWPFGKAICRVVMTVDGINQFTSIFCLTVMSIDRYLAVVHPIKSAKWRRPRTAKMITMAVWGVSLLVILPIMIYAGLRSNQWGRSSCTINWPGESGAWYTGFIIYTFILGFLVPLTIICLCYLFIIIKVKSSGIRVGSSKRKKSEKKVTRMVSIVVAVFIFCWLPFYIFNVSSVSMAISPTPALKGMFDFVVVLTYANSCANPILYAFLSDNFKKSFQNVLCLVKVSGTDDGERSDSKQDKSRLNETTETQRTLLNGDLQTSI

As for `CC(=O)N[C@H](Cc1ccc([N+](=O)[O-])cc1)C(=O)N[C@@H]1CSSC[C@@H](C(=O)N[C@H](Cc2ccc(O)cc2)C(N)=O)NC(=O)[C@H]([C@@H](C)O)NC(=O)[C@H](CCCCN)NC(=O)[C@@H](Cc2c[nH]c3ccccc23)NC(=O)[C@H](Cc2ccc(O)cc2)NC1=O`, the outcome in experiment [1] was inactive. In experiment [2], the outcome was Active.
In the case of `CC(C)C[C@@H]1NC(=O)[C@H](NC(=O)[C@H](N)Cc2ccc(Cl)cc2)CSSC[C@@H](C(=O)N[C@@H](Cc2ccc3ccccc3c2)C(N)=O)NC(=O)[C@H]([C@@H](C)O)NC(=O)[C@H](CCCCN)NC(=O)[C@@H](Cc2c[nH]c3ccccc23)NC1=O`, in experiment [1], the outcome was inactive.
As for `C[C@@H](O)[C@@H]1NC(=O)[C@H](CCCCN)NC(=O)[C@@H](Cc2ccc(NC(N)=O)cc2)NC(=O)[C@H](Cc2ccc(O)cc2)NC(=O)[C@H](NC(=O)[C@@H](Cc2ccc(Cl)cc2)NC(=O)CN2CCN(CC(=O)O)CCN(CC(=O)O)CCN(CC(=O)O)CC2)CSSC[C@@H](C(=O)N[C@@H](Cc2ccc3ccccc3c2)C(N)=O)NC1=O`, the result in experiment [3] and in experiment [2] was Active. For the same compound, the result in experiment [1] was inactive.
Turning to `C[C@@H](O)[C@@H]1NC(=O)[C@H](CCCCN)NC(=O)[C@@H](Cc2c[nH]c3ccccc23)NC(=O)[C@H](Cc2ccc(NC(N)=O)cc2)NC(=O)[C@H](NC(=O)[C@H](N)Cc2ccc(Cl)cc2)CSSC[C@@H](C(=O)N[C@@H](Cc2ccc3ccccc3c2)C(N)=O)NC1=O`, the outcome in experiment [3] and in experiment [2] was Active. Besides, the result in experiment [1] was inactive.
On to `C[C@@H](O)[C@@H]1NC(=O)[C@H](CCCCN)NC(=O)[C@@H](Cc2c[nH]c3ccccc23)NC(=O)[C@H](Cc2ccc(NC(N)=O)cc2)NC(=O)[C@H](NC(=O)[C@H](N)Cc2ccc(Cl)cc2)CSSC[C@@H](C(=O)N[C@H](Cc2ccc(NC(N)=O)cc2)C(N)=O)NC1=O`, for which the outcome in experiment [1] was inactive.
Same read-out and setting: the entry for `C[C@@H](O)[C@@H]1NC(=O)[C@H](CCCCN)NC(=O)[C@@H](Cc2c[nH]c3ccccc23)NC(=O)[C@H](Cc2ccc(NC(=O)NO)cc2)NC(=O)[C@H](NC(=O)[C@H](N)Cc2ccc(Cl)cc2)CSSC[C@@H](C(=O)N[C@@H](Cc2ccc3ccccc3c2)C(N)=O)NC1=O` is “inactive”; for `C[C@@H](O)[C@@H]1NC(=O)[C@H](CCCCN)NC(=O)[C@@H](Cc2ccc(NC(N)=O)cc2)NC(=O)[C@H](Cc2ccc(NC(=O)[C@@H]3CC(=O)NC(=O)N3)cc2)NC(=O)[C@H](NC(=O)[C@H](N)Cc2ccc([N+](=O)[O-])cc2)CSSC[C@@H](C(=O)N[C@@H](Cc2ccc3ccccc3c2)C(N)=O)NC1=O` it is “inactive”.
The same measure, in the same setting: the entry for `C[C@@H](O)[C@@H]1NC(=O)[C@H](CCCCN)NC(=O)[C@@H](Cc2c[nH]c3ccccc23)NC(=O)[C@H](Cc2ccc(NC(N)=O)cc2)NC(=O)[C@H](NC(=O)[C@H](N)Cc2ccc(Cl)cc2)CSSC[C@@H](C(=O)N[C@@H](CC2CCCCC2)C(N)=O)NC1=O` is “inactive”.
The same measure, in the same setting: in the case of `C[C@@H](O)[C@@H]1NC(=O)[C@H](CCCCN)NC(=O)[C@@H](Cc2c[nH]c3ccccc23)NC(=O)[C@H](Cc2ccc(NC(N)=O)cc2)NC(=O)[C@H](NC(=O)[C@@H](Cc2ccc(Cl)cc2)NC(N)=O)CSSC[C@@H](C(=O)N[C@@H](Cc2ccc3ccccc3c2)C(N)=O)NC1=O` it was “inactive”.
As for `C[C@@H](O)[C@@H]1NC(=O)[C@H](CCCCN)NC(=O)[C@@H](Cc2c[nH]c3ccccc23)NC(=O)[C@H](N(C)C(=O)c2ccccc2)NC(=O)[C@H](NC(=O)[C@H](N)Cc2ccc(Cl)cc2)CSSC[C@@H](C(=O)N[C@@H](Cc2ccc3ccccc3c2)C(N)=O)NC1=O`, the outcome in experiment [1] was inactive. The outcome in experiment [2] was Active.
With `C[C@@H](O)[C@@H]1NC(=O)[C@H](CCCCN)NC(=O)[C@@H](Cc2c[nH]c3ccccc23)NC(=O)[C@H](Cc2ccc(NC(N)=O)cc2)NC(=O)[C@H](NC(=O)[C@@H](Cc2ccc(Cl)cc2)NC(=O)CN2CCN(CC(=O)O)CCN(CC(=O)O)CCN(CC(=O)O)CC2)CSSC[C@@H](C(=O)N[C@@H](Cc2ccc3ccccc3c2)C(N)=O)NC1=O`, the outcome in experiment [3] and in experiment [2] was Active. For the same compound, in experiment [1], the outcome was inactive.
As to `C[C@@H](O)[C@@H]1NC(=O)[C@H](CCCCN)NC(=O)[C@@H](Cc2c[nH]c3ccccc23)NC(=O)[C@H](Cc2ccc(NC(N)=O)cc2)NC(=O)[C@H](NC(=O)[C@@H](Cc2ccc(Cl)cc2)NC(=O)CCOCCOCCOCCNC(=O)CN2CCN(CC(=O)O)CCN(CC(=O)O)CCN(CC(=O)O)CC2)CSSC[C@@H](C(=O)N[C@@H](Cc2ccc3ccccc3c2)C(N)=O)NC1=O`, the outcome in experiment [1] was inactive. Besides, in experiment [2], the outcome was Active.
Turning to `C[C@@H](O)[C@@H]1NC(=O)[C@H](CCCCN)NC(=O)[C@@H](Cc2c[nH]c3ccccc23)NC(=O)[C@H](Cc2ccc(NC(N)=O)cc2)NC(=O)[C@H](NC(=O)[C@H](N)Cc2ccc(Cl)cc2)CSSC[C@@H](C(=O)N[C@H](Cc2ccc(NC(N)=O)cc2)C(=O)NCC(=O)O)NC1=O`, the outcome in experiment [1] was inactive.
Still for that read-out and setting: the entry for `C[C@@H](O)[C@@H]1NC(=O)[C@H](CCCCN)NC(=O)[C@@H](Cc2c[nH]c3ccccc23)NC(=O)[C@@H](N(C)C(=O)c2ccccc2)NC(=O)[C@H](NC(=O)[C@H](N)Cc2ccc(Cl)cc2)CSSC[C@@H](C(=O)N[C@@H](Cc2ccc3ccccc3c2)C(N)=O)NC1=O` is “inactive”; for `C[C@@H](O)[C@@H]1NC(=O)[C@H](CCCCN)NC(=O)[C@@H](Cc2ccc(NC(N)=O)cc2)NC(=O)[C@H](Cc2ccc(O)cc2)NC(=O)[C@H](NC(=O)[C@H](N)Cc2ccc(Cl)cc2)CSSC[C@@H](C(=O)N[C@@H](Cc2ccc3ccccc3c2)C(N)=O)NC1=O` it is “inactive”; for `CONC(=O)Nc1ccc(C[C@@H]2NC(=O)[C@H](NC(=O)[C@H](N)Cc3ccc(Cl)cc3)CSSC[C@@H](C(=O)N[C@@H](Cc3ccc4ccccc4c3)C(N)=O)NC(=O)[C@H]([C@@H](C)O)NC(=O)[C@H](CCCCN)NC(=O)[C@@H](Cc3c[nH]c4ccccc34)NC2=O)cc1` it is “inactive”.
The same measure, in the same setting: the entry for `C[C@@H](O)[C@@H]1NC(=O)[C@H](CCCCN)NC(=O)[C@@H](Cc2c[nH]c3ccccc23)NC(=O)[C@H](Cc2ccc(NC(N)=O)cc2)NC(=O)[C@H](NC(=O)[C@H](N)Cc2ccc(Cl)cc2)CSSC[C@@H](C(=O)N[C@@H](Cc2ccc(NC(=O)[C@@H]3CC(=O)NC(=O)N3)cc2)C(N)=O)NC1=O` is “inactive”.
For the compound `C[C@@H](O)[C@@H]1NC(=O)[C@H](CCCCN)NC(=O)[C@@H](Cc2ccc(NC(N)=O)cc2)NC(=O)[C@H](Cc2ccc(O)cc2)NC(=O)[C@H](NC(=O)[C@H](N)Cc2ccc([N+](=O)[O-])cc2)CSSC[C@@H](C(=O)N[C@@H](Cc2ccc3ccccc3c2)C(N)=O)NC1=O`, the result in experiment [1] was inactive. Further, in experiment [2], the result was Active.
Turning to `C[C@@H](O)[C@@H]1NC(=O)[C@H](CCCCN)NC(=O)[C@@H](Cc2c[nH]c3ccccc23)NC(=O)[C@H](Cc2ccc(NC(N)=O)cc2)NC(=O)[C@H](NC(=O)[C@H](N)Cc2ccc(Cl)cc2)CSSC[C@@H](C(=O)N[C@@H](Cc2ccc(NC(N)=O)cc2)C(N)=O)NC1=O`, in experiment [1], the result was inactive.
Take `C[C@@H](O)[C@@H]1NC(=O)[C@H](CCCCN)NC(=O)[C@H](Cc2c[nH]c3ccc(F)cc23)NC(=O)[C@H](Cc2ccc(NC(N)=O)cc2)NC(=O)[C@H](NC(=O)[C@H](N)Cc2ccc(Cl)cc2)CSSC[C@@H](C(=O)N[C@@H](Cc2ccc3ccccc3c2)C(N)=O)NC1=O`: in experiment [1], the result was inactive.
